# From PubChem BioAssay
# NR2E3 ag-1: NR2E3 agonists in two-hybrid cells, primary screen, cell-based, luminescence, CHO-S, Gal4-NCOR/VP16-NR2E3 | Photoreceptor-specific nuclear receptor (Homo sapiens), Q9Y5X4 | luciferase | inhibition of corepressor binding, % at 3.98 µM | actives 0.35% (n = 360,000) | AID 602229, 2012;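 active = inhibition above the mean of all tested compounds plus 3 SD, cut at about 70% in these data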;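 also: 0% = DMSO with NR2E3 transfected cells and 100% = cells lacking NR2E3 construct; higher means lower luciferase signal from less NR2E3 corepressor binding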
# Target sequence (Q9Y5X4 whole entry, looked up, the tested form may be a part): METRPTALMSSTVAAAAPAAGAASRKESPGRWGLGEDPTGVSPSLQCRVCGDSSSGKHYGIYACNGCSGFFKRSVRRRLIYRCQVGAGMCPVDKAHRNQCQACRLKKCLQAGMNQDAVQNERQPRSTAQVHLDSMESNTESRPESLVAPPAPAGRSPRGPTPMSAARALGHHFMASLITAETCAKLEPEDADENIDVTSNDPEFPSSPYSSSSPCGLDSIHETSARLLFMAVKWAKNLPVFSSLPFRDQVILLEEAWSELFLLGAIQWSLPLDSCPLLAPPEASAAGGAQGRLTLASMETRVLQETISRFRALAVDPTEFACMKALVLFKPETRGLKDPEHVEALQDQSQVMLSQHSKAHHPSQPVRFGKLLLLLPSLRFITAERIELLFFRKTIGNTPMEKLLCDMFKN
# NR1D1 modulator: modulators of Rev-erb alpha DNA binding, primary screen, biochemical, FITC-DNA, fluorescence polarization, uHTS; activity, % at 10 µM; Rev-erbα–FITC-DNA binding, 90 min; Nuclear receptor subfamily 1 group D member 1 (Homo sapiens), P20393; actives 0.79% (n = 370,000);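 active = activity above about 14%, limit read from the data; passing the limit was not always enough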;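 also: 0% = DMSO wells with 35 nM protein and 100% = DMSO wells with 750 nM protein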
# NR2E3 ag-2: inhibitors of NR2E3-RetCOR corepressor binding, primary screen, NR2E3 agonist project, biochemical, TR-FRET, GST-NR2E3, biotin-RetCOR. 1536-well. Photoreceptor-specific nuclear receptor (Homo sapiens), Q9Y5X4. actives 0.12% (n = 320,000). AID 2300, 2010. inhibition of corepressor binding, % at 4.78 µM;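 active = percent inhibition above the cutoff of mean plus 3 SD of all tested compounds, set per screening campaign, cut at about 20% in these data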;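 also: 0% = DMSO wells and 100% = biotin wells as full block of FRET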
#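 System: GST-tagged NR2E3 plus biotinylated RetCOR corepressor; Buffer or medium: pH 7.5 Tris-based buffer; Probe or stimulus: RetCOR corepressor, biotinylated, 7 nM; Doses: compound at 4.8 µM, single dose; Schedule: 5 h incubation at 4 °C; Technique: time-resolved FRET; Evaluation: percent inhibition of TR-FRET ratio; Replication: one well per compound, singlicate testing.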
# PG9 binder: binders of HIV-1 gp120 antibody PG9, primary screen, biochemical, TR-FRET; AID 624416, 2012; TR-FRET gp120-PG9 antibody binding; actives 0.43% (n = 360,000); inhibition, % at 6.7 µM; in the data active = inhibition above about 8.5%
# NR2E3 ag confirm: NR2E3 agonist confirmation in cells, cell-based, luminescence, CHO-S two-hybrid; inhibition, % at 3.98 µM; shares compounds with NR2E3 ag-1; AID 624378, 2012; actives 51% (n = 2,300); CHO-S mammalian two-hybrid NR2E3-NCOR, luciferase luminescence;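 active = average inhibition above a cutoff equal to the mean inhibition of all tested compounds plus one SD, cut at about 70% in these data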;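 also: 0% = DMSO in NR2E3 cells and 100% = DMSO in cells lacking NR2E3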
# VP16 counter: GAL4-VP16 reporter modulators, confirmation, counter-screen for NR2E3 agonist project, cell-based, luminescence, CHO-S, high throughput; AID 624379, 2012; shares compounds with NR2E3 ag-1; actives 29% (n = 2,300); CHO-S GAL4-VP16 luciferase reporter; inhibition, % at 3.98 µM;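 active = mean inhibition above a cutoff equal to the average over all tested compounds plus one standard deviation, cut at about 70% in these data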;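 also: luciferase from a UAS reporter driven by GAL4-VP16 transactivation; 0% = DMSO with VP16-transfected cells and 100% = DMSO with cells lacking VP16; higher means less reporter light so more repression of VP16 activity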
# * hit, by the source's call; . = not tested or not shown. Hits are enriched below; roughly 1.4% of the tested compounds scored in any of these assays.
SMILES,NR2E3 ag-1,NR1D1 modulator,NR2E3 ag-2,PG9 binder,NR2E3 ag confirm,VP16 counter
COc1cc(NC(=O)c2cccc3c(-c4cccnc4)coc23)cc(OC)c1OC,50.8,-1.9,.,-0.4,13.2,42.1
COC(=O)C1CN(C2CCCC2)CCS(=O)(=O)N1Cc1ccc(C)cc1 (stereo not drawn),.,3.5,.,.,.,.
COC(=O)C1CN(Cc2ccc(C)cc2)CCS(=O)(=O)N1Cc1cn(Cc2ccc(C)cc2)nn1 (stereo not drawn),.,0.6,.,.,.,.
Cc1ccc(-c2csc3ncnc(N4CCN(Cc5ccccc5)CC4)c23)cc1,4.0,10.7,0.0,-2.2,.,.
COc1ccc(C2CC(=O)C(c3ccccc3C)=CN2Cc2ccccc2)cc1 (stereo not drawn),.,0.0,.,1.8,.,.
Cc1cc(OC[C@@H](O)CN2CCC(C(O)(c3ccccc3)c3ccccc3)CC2)ccc1Br,.,0.9,.,.,.,.
C[C@H]1CC2C([C@@H](O)C[C@@]3(C)C2CC[C@]3(O)C(=O)COC(=O)CCC(=O)O)[C@@]2(C)C=CC(=O)C=C12 (stereo partly drawn),.,-0.7,.,.,.,.
COc1cc2c(cc1O)CC[n+]1cc3c(OC)c(OC)ccc3cc1-2,-0.8,0.8,-6.3,-10.6,.,.
O=C(CCCN1C(=O)/C(=C/c2ccccc2Cl)SC1=S)NCCCN1CCOCC1,77.7*,-6.6,2.1,-3.0,-18.3,63.0
Cc1cccc(NS(=O)(=O)c2ccc(-c3cnc(C4CC4)o3)cc2)c1C,83.3*,5.1,2.1,-2.2,77.0*,39.1
COC(=O)[C@H](C(C)C)N1Cc2nnn(Cc3ccccc3)c2-c2ccccc2S1(=O)=O,.,-1.5,.,.,.,.
CCN(CC)c1ccc(C(=C2C=CC(=[N+](CC)CC)C=C2)c2ccccc2)cc1,101.1*,-6.7,.,-23.4,99.2*,98.4*
Cc1ccc(N(Cc2cc3ccccc3[nH]c2=O)S(=O)(=O)c2ccccc2)cc1,-12.5,9.8,-0.1,-4.4,.,.
CCCCNC(=O)C1C(c2ccc(OC)cc2)=Nc2ccccc2N1C(=O)c1ccncc1 (stereo not drawn),.,-5.4,.,-2.0,.,.
CCc1nnc(NC(=O)Cc2ccc(OC)cc2)s1,-6.6,-2.9,0.5,-0.5,.,.
CCOc1ccc(-c2nc(CSCC(=O)NCc3ccco3)c(C)o2)cc1,100.0*,-2.1,-0.9,0.7,93.1*,94.5*
COc1ccc(Nc2cc(C)nc(NCc3ccccc3)n2)cc1,67.5,3.2,3.3,-2.7,85.7*,66.1
N#Cc1ccc(NC(=O)c2sc3cc(C(F)(F)F)cnc3c2-c2cccs2)cc1,-8.3,7.8,-0.3,-12.7,.,.
CC1Cc2ccccc2N1C(=S)NC(=O)c1ccc(Cl)cc1Cl (stereo not drawn),78.2*,6.5,2.1,-1.8,28.3,26.1
Cc1ccc(OCc2cc(C(=O)NC3CCCCC3)no2)cn1,82.7*,4.3,-1.3,-0.7,59.4,55.1
COc1ccc(OCCNC(=O)c2ccc3nc(C)c(N(C)C(=O)CCc4ccccc4)n3c2)cc1,-26.6,-5.6,.,0.9,.,.
CC(=O)c1c(C)[nH]c(C(=O)OCCCCN2C(=O)c3ccccc3C2=O)c1C,88.8*,-6.2,-0.1,-0.4,96.2*,88.5*
Cc1cc(OCc2cc(C(=O)NC3CCC3)no2)cc(C)c1Cl,9.6,.,-2.3,.,.,.
CC/C(=N\NC(=S)Nc1cccc(C)c1)c1ccccc1,27.4,0.7,1.2,-1.9,.,.
CC(Oc1ccc(Cl)cc1Cl)c1nc(-c2ccc(NC(=O)c3ccncc3)cc2)no1 (stereo not drawn),50.6,-2.0,-3.4,-2.6,77.6*,72.2*
SMILES,NR2E3 ag-1,NR1D1 modulator,NR2E3 ag-2,PG9 binder,NR2E3 ag confirm,VP16 counter
COc1ccc2oc(=O)c(-c3nnc(N)s3)cc2c1,-32.6,0.3,3.1,-3.4,.,.
Cc1cc2c(s1)c1cnn(Cc3ccc(F)cc3F)c(=O)c1n2C,.,18.4,.,.,.,.
O=C(c1cncc(Br)c1)N1CCCc2ccccc21,73.7*,-0.6,-1.7,-1.4,-3.4,10.6
Cc1ccccc1-c1nnn(Cc2cccc(S(=O)(=O)N3CCOCC3)c2)n1,64.1,1.4,-1.4,0.5,13.3,30.6
CC(C(=O)Nc1ccccc1)c1ccc(-c2ccccc2)c(F)c1 (stereo not drawn),73.7*,.,-3.1,.,52.0,54.4
CC(C)OC(=O)C(=O)NNc1ccccc1,54.3,0.6,-2.0,-4.8,28.5,-0.1
O=C(C1CC1)N1CCc2cc(S(=O)(=O)NCC3COc4ccccc4O3)ccc21 (stereo not drawn),55.6,1.9,2.4,-0.6,54.4,55.3
Cc1ccc(Cc2c(-c3ccc(C)cc3)nc3c(Cl)cc(C(F)(F)F)cn23)cc1,60.5,.,.,.,-6.5,10.4
COC(=O)c1cc(-c2cccc(C(F)(F)F)c2)c(=O)n2c1CCC2,.,-2.6,.,.,.,.
COC(=O)[C@]12C[C@H](CC(=O)NCC3CCCCC3)C(=O)N(CCc3ccc(OC)c(OC)c3)C1=C[C@H](COCc1ccccc1)O[C@@H]2C,.,2.7,.,.,.,.
CC(C)=CCC/C(C)=C/CNCC(=O)N1c2ccccc2[C@]2(C)C[C@@H]3C(=O)N(C/C=C(\C)CCC=C(C)C)CC(=O)N3[C@H]12,.,2.5,.,.,.,.
Cc1sc(NC(=O)CN2CCOCC2)nc1-c1ccc2c(c1)CCN2S(=O)(=O)c1ccccc1,55.7,-3.0,3.2,1.3,85.1*,71.1*
CCCN(CCC)CCNS(=O)(=O)c1ccc2c(c1)CCN2C(=O)C1CCC1,0.9,7.1,0.9,-0.9,.,.
CNC(=S)NN=C(C)c1ccc(OC)cc1O,72.3*,2.8,.,-1.7,-2.0,13.2
CC(=NNC(=S)N1CCCC1)c1ccccn1,86.5*,5.5,.,-0.5,-2.5,8.3
CCCCOc1ncnc2c1[nH]c1ccc(OC)cc12,.,-2.6,2.3,0.2,.,.
COc1cccc(C(C)(O)c2nc(-c3cc4ccccc4o3)cs2)c1 (stereo not drawn),79.0*,3.8,.,-3.1,92.8*,72.2*
Cc1nc(N2CCN(C)CC2)c2cc(-c3ccccc3)sc2n1,-4.2,-1.4,0.4,1.4,.,.
C=CS(=O)(=O)c1ccc(Oc2ccc(S(=O)(=O)C=C)cc2)cc1,91.3*,2.2,1.4,-1.9,68.7,25.9
CS(=O)(=O)N1CCCC(c2nc(-c3ccc(S(=O)(=O)NCc4ccccc4)cc3)no2)C1 (stereo not drawn),50.0,0.0,-1.6,.,72.9*,68.4
F[B-](F)(F)COCc1ccccc1C#Cc1ccccc1,.,-2.1,.,0.2,.,.
COC(=O)N1CCCC1c1cccc2[nH]cc(C)c12 (stereo not drawn),.,-0.3,.,.,.,.
CS(=O)(=O)c1ccc2nc(NC(=O)c3ccccc3)sc2c1,-111.2,0.4,-0.5,0.3,.,.
c1ccc2sc(SCSc3nc4ccccc4s3)nc2c1,-23.7,4.8,-2.8,-2.6,.,.
CC(C)(C)c1ccc(CSc2nc(N)cc(=O)[nH]2)cc1,95.8*,.,0.0,.,76.2*,54.3
CC1Sc2ccc(S(=O)(=O)N3CCC(C(=O)Nc4cccc(Cl)c4)CC3)cc2NC1=O (stereo not drawn),48.9,0.4,-2.0,-1.5,64.9,54.0
